Screens as filed in PubChem.
MMP13 inh – MMP13 (human) collagenase inhibition | P45452 | MMP-13 fTHP FRET cleavage, Mca fluorescence | inhibition, % at 4 µM | 65,000 compounds, 0.07% hits;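 active = inhibition above the mean of compound-free control plate wells plus 3 SD, cut at about 14% in these data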;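 also: 0% = DMSO wells and 100% = wells with reference MMP-13 inhibitor after basal subtraction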
D1 mod – allosteric modulators of human D1 dopamine receptor; P21728; HEK293 D1, CRE-luciferase, dopamine EC30 potentiation; actives deviate in either direction; B-score at 10 µM; 58,000 compounds, 5.9% hits; AID 641;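 active = luminescence count or its row- and column-corrected plate score outside the 99.7% band of the plate's sample wells, on either side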
hDAT+cocaine – human DAT dopamine uptake with cocaine, either direction | Q01959 | LLC-PK1 hDAT cells, [14C]-dopamine uptake with cocaine IC80; actives deviate in either direction | B-score at 10 µM | 110,000 compounds, 1.3% hits;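 active = Z score or B-score, a plate-position-corrected score, falls beyond the plate's 99.7% confidence bounds, in either direction; inactive = both scores lie inside the 99.7% bounds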;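 also: scored against the spread of the other compound wells on the same plate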
Target sequence (Q01959 whole entry, looked up): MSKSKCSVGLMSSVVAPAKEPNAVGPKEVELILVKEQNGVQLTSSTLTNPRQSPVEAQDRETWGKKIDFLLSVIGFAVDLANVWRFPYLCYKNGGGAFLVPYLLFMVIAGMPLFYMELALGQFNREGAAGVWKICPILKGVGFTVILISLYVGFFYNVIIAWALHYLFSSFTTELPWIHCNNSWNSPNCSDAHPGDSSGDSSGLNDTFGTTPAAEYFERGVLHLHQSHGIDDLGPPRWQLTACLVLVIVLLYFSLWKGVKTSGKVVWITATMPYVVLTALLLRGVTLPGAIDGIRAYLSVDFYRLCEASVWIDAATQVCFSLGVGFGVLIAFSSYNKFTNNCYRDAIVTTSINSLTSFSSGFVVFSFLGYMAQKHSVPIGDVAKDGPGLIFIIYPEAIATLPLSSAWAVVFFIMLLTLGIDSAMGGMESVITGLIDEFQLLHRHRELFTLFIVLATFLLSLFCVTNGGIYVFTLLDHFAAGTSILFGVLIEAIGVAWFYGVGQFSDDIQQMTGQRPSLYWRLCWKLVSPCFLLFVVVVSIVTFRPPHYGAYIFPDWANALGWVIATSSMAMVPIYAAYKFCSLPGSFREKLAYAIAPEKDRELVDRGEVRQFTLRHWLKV
AP complement – alternative pathway complement inhibition, orthogonal assay | Human serum alternative complement pathway, LPS-coated ELISA, C3 deposition; tested in compound mixtures | inhibition, % at 5 µM | 62,000 compounds, 0.08% hits | AID 1235;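 active = inhibition above 30% in each of the two pooled mixtures holding the compound, so the lower value exceeds 30%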;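 also: 0% = serum in Mg-EGTA without compound and 100% = EDTA serum blank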
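Assay system: human serum alternative complement pathway, C3 deposition on LPS-coated wells; Dosing: 5 µM per compound in ten-compound mixtures; Detection: Anti-C3 ELISA, OD 450 nm; Buffer or medium: Mg2+-EGTA GVB++ buffer containing human serum at 1:15 dilution; Timing: 1 h at 37 °C; Replication: two different pools per compound.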
Candida biofilm – kills Candida albicans biofilms; C. albicans biofilm + clotrimazole, Alamar Blue; inhibition, % at 6 µM; 85,000 compounds, 0.14% hits;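 active = inhibition above 20%; inactive = inhibition below 20%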;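 also: preformed 24 hr biofilms exposed to compound for 48 hr; 0% = biofilm without compound and 100% = blank killed by clotrimazole plus chlorhexidine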
D1 mod confirm – confirmation of human D1 dopamine receptor allosteric modulators; 2,200 compounds, 88% hits; HEK293 D1 CRE-luciferase, dopamine EC30 potentiation; hits give high values; AID 642; shares compounds with D1 mod; luminescence at 10 µM;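 active = luminescence in either of two replicates above the same-plate mean plus 3 SD of the low-dose dopamine control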
D1 no dopamine – activates D1 CRE-luciferase signal without dopamine present. AID 646. 1,900 compounds, 0.8% hits. luminescence at 10 µM. shares compounds with D1 mod. HEK293 D1 CRE-luciferase, luminescence, no dopamine; hits give high values; in the data active = luminescence above about 3900
Isoprot counter – counter-screen for D1 modulators: isoproterenol response in HEK293 cells | shares compounds with D1 mod | 2,200 compounds, 63% hits | luminescence at 10 µM | HEK293 D1 CRE-luciferase, isoproterenol EC30 counter-screen; hits give high values;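 active = luminescence in either replicate above plate mean of wells with a partly effective reference agonist dose plus 3 SD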;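 also: isoproterenol raises cAMP through native beta-adrenoceptor Gs so signal bypasses D1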
The depositor's hits bear a star. Many of the other results were omitted from the sample, so hits are more common in it than they were.

`CCSc1nc2c(c(=O)n1CC)SC(C)C2` (stereo unspecified) gave MMP13 inh -0.8, D1 mod 5.46*, hDAT+cocaine 0.0843, AP complement 6.2, Candida biofilm 9.7, D1 mod confirm 12712*, D1 no dopamine 1732 and Isoprot counter 3016.
CC(C)OC(=O)CSc1nnc(-c2cnccn2)n1-c1ccc(Cl)cc1 was read as MMP13 inh 1.3, D1 mod 3.4*, hDAT+cocaine -1.48, AP complement 16.5, Candida biofilm -0.5, D1 mod confirm 11484*, D1 no dopamine 1664 and Isoprot counter 3136.
For Cc1c(C(=O)Oc2cccc3ccccc23)cnn1-c1ccccc1 the results were hDAT+cocaine 0.0229.
CCC(C)(C)n1nnnc1CN1CCN(C(c2ccccc2)c2ccccc2)CC1 was read as hDAT+cocaine 0.781 and Candida biofilm -5.0.
COC(=O)c1cccc(C23CC4(C2)[C@H](CN(Cc2cccnc2)[C@@H]4c2ccccc2)C3c2ccc(C(F)(F)F)cc2)c1 (stereo partly specified) was read as hDAT+cocaine -0.765.
Screening Cn1nnnc1Sc1ncnc2scc(-c3ccccc3)c12 returned MMP13 inh -5.0, D1 mod 5.57*, hDAT+cocaine -1.12, AP complement 5.6, D1 mod confirm 22236*, D1 no dopamine 1604 and Isoprot counter 5292*.
For COc1cc([C@@H]2c3cc4c(cc3[C@H](O)[C@H]3COC(=O)[C@H]23)OCO4)cc(OC)c1OC the results were MMP13 inh -8.9, D1 mod 7.06*, hDAT+cocaine -0.988, AP complement -0.6, Candida biofilm 9.8, D1 mod confirm 8908*, D1 no dopamine 1648 and Isoprot counter 6772*.
For CCCCNC(=O)C1CCCN1C(=O)Nc1cccc(OC)c1 (stereo unspecified) the results were MMP13 inh -1.6, D1 mod 30.2*, hDAT+cocaine -0.777, AP complement 30.9, Candida biofilm 8.9, D1 mod confirm 4704, D1 no dopamine 1636 and Isoprot counter 3176.
For CC1=C(C(=O)Nc2ccc(C)cc2C)C(c2ccc(C)o2)NC(=O)N1 (stereo unspecified) the results were hDAT+cocaine -0.608 and Candida biofilm 9.3.
Screening COc1ccc(C2Nc3ccccc3C(=O)N2O)cc1OC (stereo unspecified) returned MMP13 inh -3.3, AP complement -2.0 and Candida biofilm 4.6.
CN1CCN(C(=O)c2cc3nc(-c4ccccc4)cc(C(F)(F)F)n3n2)CC1 was read as MMP13 inh -6.6, D1 mod -0.0996, hDAT+cocaine 0.401, AP complement 9.5 and Candida biofilm -1.5.
For CCOc1cc(S(=O)(=O)N(CC)CC)ccc1Br the results were MMP13 inh -1.5, D1 mod 12.1*, hDAT+cocaine -0.363, AP complement 23.2, Candida biofilm -1.9, D1 mod confirm 11820*, D1 no dopamine 1708 and Isoprot counter 3484*.
For CCOC(=O)c1cnc(SC)nc1Oc1cccc(NS(=O)(=O)c2ccc(C)cc2)c1 the results were hDAT+cocaine 0.301.
For CC(C)[C@H]1C=C(C(=O)O)O[C@@H](OCCCCO)C1 the results were hDAT+cocaine 0.0294.
Screening Cn1c(-c2ccc3c(c2)OCO3)cnc1NCc1ccc(Cl)cc1 returned MMP13 inh -14.2, D1 mod -4.31*, hDAT+cocaine -0.0884, AP complement -4.0 and Candida biofilm 0.0.
`CC(=O)Nc1cccc(Oc2cc(C#N)c(C#N)cc2N2CCCCCC2)c1` gave MMP13 inh 3.2, D1 mod 9.05*, hDAT+cocaine 0.0351, AP complement -13.8, Candida biofilm 3.3, D1 mod confirm 11784* and Isoprot counter 4332*.
CCO[C@H]1OC(C(=O)Nc2ccccc2)=C[C@@H](c2cn(C(C)=O)c3ccccc23)[C@@H]1CCCO was read as hDAT+cocaine -0.0612.
CC1CCCCN1C(=S)NCCc1ccccc1 (stereo unspecified) was read as hDAT+cocaine 0.611.
`Cc1nn2c(-c3ccncc3)nnc2c2ccccc12` gave MMP13 inh 2.0, D1 mod 2.71*, hDAT+cocaine -0.415, AP complement 2.5, D1 mod confirm 6068*, D1 no dopamine 1544 and Isoprot counter 2916*.
`CCOc1cc(-c2noc(CCC(=O)Nc3cccnc3)n2)ccc1OC` gave MMP13 inh -11.3, D1 mod 18.1*, hDAT+cocaine 1.3, AP complement -6.7, Candida biofilm 2.8, D1 mod confirm 17716*, D1 no dopamine 1472 and Isoprot counter 3168*.
For CCOC(=O)c1[nH]c2ccccc2c1NC(=O)CC the results were MMP13 inh -1.6, D1 mod -0.0512, AP complement 26.7 and Candida biofilm 0.0.
Screening Cc1ccc(CNc2oc(-c3cccs3)nc2C#N)cc1 returned MMP13 inh inactive, D1 mod 18.3*, hDAT+cocaine 0.269, AP complement 4.7, Candida biofilm 5.3, D1 mod confirm 22592*, D1 no dopamine 1632 and Isoprot counter 5144*.
`O=S(=O)(c1ccccc1)c1nc(-c2ccco2)oc1N1CCCCCC1` gave MMP13 inh 3.6, D1 mod 6.6*, hDAT+cocaine -0.0684, AP complement 7.8, Candida biofilm -0.9, D1 mod confirm 10268*, D1 no dopamine 1700 and Isoprot counter 3120.
Screening CCCC(C)NCC(=O)Nc1ccccc1-c1ccccc1 (stereo unspecified) returned hDAT+cocaine 1.5.
`COc1ccc(-c2nc(C#N)c(N3CCOCC3)o2)cc1OC` gave MMP13 inh -351.0, D1 mod 3.2*, hDAT+cocaine 0.0236, AP complement 6.6, Candida biofilm 6.8, D1 mod confirm 11200*, D1 no dopamine 1596 and Isoprot counter 3116*.
For Cc1[nH]n(-c2ccccc2)c(=O)c1C1(C(F)(F)F)C(=O)N(c2ccc(F)cc2)C2=C1C(=O)CC(C)(C)C2 (stereo unspecified) the results were hDAT+cocaine -0.266 and Candida biofilm 3.5.
For Cc1sc2ncnc(SCC(=O)N3CCCC3)c2c1C the results were MMP13 inh 5.7, D1 mod 2.3*, hDAT+cocaine 1.4, AP complement 7.3, Candida biofilm 0.6, D1 mod confirm 7900*, D1 no dopamine 1616 and Isoprot counter 2584.
For CN(C)c1ccc(-c2cc([C@H]3[C@@H]4C=CCC[C@@]4(C)C(=O)N3Cc3ccccc3)ccc2F)cc1 the results were hDAT+cocaine -0.0277.
